Entries after “also recorded” stand apart in the source; their conditions may differ. Read-outs that look alike come from different tables or passages of the source. One block for each compound: values may come before it. Square brackets hold non-standard residues; d marks the D form. Peptide text beside a SMILES is read from it. * marks the point of attachment. Boc = CC(C)(C)OC(=O)*
How the values were obtained:
[1] = Brain protein binding, rapid equilibrium dialysis; type: in vitro ADME; settings: mouse, mouse brain homogenate (dilution factor D = 5)
Method in brief: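 Mouse brain homogenate spiked to 500 ng/mL final (from a 10 µg/mL aqueous dilution of DMSO solution) was dialysed against DPBS across an 8 kDa cutoff membrane for 4 h at 37 °C with 250 rpm orbital shaking. Both chambers were sampled and quantified by LC–MS/MS. fu,d = receiver/donor, corrected to undiluted fu with D = 5. Done in triplicate.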

[2] = type: in vitro ADME, mouse
[3] = test system: co-culture of primary mouse astrocytes and immortalized mouse endothelial cells (bEnd3); type: in vitro ADME; settings: ratio of Pe values
[4] = biological target: human TOP (Homo sapiens, UniProt P52888); experiment: Peptidase selectivity: thimet oligopeptidase, fluorogenic substrate; type: biochemical; settings: eight-point concentration–response up to 300 μM; substrate 15 μM
human TOP, sequence (P52888 whole entry): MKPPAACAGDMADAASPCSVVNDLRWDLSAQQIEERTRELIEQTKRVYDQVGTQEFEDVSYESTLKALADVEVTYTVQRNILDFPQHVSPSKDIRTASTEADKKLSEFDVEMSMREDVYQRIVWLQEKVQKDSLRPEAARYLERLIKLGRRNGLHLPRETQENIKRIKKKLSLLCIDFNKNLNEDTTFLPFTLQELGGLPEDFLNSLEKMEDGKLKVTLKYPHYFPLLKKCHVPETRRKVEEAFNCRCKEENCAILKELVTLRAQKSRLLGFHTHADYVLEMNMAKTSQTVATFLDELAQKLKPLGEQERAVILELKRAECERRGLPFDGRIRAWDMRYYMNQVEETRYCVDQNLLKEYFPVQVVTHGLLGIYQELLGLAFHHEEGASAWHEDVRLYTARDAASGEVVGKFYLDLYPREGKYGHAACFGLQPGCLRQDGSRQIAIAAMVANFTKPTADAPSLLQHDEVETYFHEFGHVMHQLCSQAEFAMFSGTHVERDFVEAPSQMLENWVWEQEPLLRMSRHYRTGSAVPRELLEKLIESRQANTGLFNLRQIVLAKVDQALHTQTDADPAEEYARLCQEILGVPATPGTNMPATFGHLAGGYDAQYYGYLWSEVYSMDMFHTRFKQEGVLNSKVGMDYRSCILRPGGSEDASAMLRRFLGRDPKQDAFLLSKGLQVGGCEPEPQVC

[5] = biological target: human NEP (Homo sapiens, UniProt P08473); experiment: Peptidase selectivity: neprilysin, fluorogenic substrate; type: biochemical; settings: eight-point concentration–response up to 300 μM; substrate 10 μM
human NEP, sequence (P08473 whole entry): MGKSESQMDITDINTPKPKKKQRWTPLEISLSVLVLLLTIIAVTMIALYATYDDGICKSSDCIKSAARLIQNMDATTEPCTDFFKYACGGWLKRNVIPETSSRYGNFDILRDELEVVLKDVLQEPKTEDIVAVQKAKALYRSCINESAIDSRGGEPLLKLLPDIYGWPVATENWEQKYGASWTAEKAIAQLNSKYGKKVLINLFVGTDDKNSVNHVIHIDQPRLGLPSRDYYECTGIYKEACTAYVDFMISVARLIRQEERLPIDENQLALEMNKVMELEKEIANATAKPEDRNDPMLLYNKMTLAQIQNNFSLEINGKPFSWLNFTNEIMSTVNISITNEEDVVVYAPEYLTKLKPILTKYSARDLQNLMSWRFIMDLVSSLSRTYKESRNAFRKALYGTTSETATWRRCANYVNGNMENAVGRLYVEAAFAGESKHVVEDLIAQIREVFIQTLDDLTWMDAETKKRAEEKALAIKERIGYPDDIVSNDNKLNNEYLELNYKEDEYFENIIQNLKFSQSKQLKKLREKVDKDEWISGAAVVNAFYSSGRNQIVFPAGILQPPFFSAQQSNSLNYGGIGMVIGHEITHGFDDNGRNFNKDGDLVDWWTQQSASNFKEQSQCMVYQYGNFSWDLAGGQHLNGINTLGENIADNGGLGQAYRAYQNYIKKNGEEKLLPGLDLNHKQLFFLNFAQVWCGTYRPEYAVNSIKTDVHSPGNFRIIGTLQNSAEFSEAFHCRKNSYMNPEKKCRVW

[6] = biological target: human ACE2 (Homo sapiens, UniProt Q9BYF1); experiment: Peptidase selectivity: ACE2, fluorogenic substrate; type: biochemical; settings: eight-point concentration–response up to 300 μM; substrate 10 μM
human ACE2, sequence (Q9BYF1 18-805): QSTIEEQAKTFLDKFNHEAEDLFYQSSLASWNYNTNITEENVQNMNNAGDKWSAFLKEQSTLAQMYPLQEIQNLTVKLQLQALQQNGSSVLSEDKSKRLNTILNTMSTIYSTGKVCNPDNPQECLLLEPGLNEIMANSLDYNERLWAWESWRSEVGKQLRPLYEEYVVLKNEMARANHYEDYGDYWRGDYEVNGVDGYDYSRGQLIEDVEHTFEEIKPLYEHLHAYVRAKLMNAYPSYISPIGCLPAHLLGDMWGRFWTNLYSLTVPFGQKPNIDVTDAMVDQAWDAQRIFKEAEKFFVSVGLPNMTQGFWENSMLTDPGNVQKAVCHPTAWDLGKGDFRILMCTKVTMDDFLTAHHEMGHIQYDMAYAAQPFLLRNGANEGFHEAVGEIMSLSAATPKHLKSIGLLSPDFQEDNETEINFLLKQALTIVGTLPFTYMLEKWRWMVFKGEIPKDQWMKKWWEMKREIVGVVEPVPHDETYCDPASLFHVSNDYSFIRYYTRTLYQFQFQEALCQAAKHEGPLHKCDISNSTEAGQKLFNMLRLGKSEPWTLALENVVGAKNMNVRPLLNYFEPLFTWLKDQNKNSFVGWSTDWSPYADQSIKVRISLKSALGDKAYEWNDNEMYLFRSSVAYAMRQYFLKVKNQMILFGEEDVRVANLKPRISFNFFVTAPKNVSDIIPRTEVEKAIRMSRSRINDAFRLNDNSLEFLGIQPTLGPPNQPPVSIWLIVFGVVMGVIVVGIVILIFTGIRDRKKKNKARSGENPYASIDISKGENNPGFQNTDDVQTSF
Method in brief: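 Recombinant human ACE2 was tested in artificial CSF at 37 °C with a 10 min preincubation of enzyme and test compound (from 30–50 mM DMSO stocks). Mca-Ala-Pro-Lys(Dnp) (10 µM) started the reaction, and fluorescence (320 nm excitation, 405 nm emission) was followed continuously for 20 min; n = 4.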

[7] = biological target: human angiotensin-converting enzyme (Homo sapiens, UniProt P12821); experiment: Peptidase selectivity: ACE, fluorogenic substrate; type: biochemical; settings: eight-point concentration–response up to 300 μM; substrate 10 μM
human angiotensin-converting enzyme, sequence (P12821 30-1306): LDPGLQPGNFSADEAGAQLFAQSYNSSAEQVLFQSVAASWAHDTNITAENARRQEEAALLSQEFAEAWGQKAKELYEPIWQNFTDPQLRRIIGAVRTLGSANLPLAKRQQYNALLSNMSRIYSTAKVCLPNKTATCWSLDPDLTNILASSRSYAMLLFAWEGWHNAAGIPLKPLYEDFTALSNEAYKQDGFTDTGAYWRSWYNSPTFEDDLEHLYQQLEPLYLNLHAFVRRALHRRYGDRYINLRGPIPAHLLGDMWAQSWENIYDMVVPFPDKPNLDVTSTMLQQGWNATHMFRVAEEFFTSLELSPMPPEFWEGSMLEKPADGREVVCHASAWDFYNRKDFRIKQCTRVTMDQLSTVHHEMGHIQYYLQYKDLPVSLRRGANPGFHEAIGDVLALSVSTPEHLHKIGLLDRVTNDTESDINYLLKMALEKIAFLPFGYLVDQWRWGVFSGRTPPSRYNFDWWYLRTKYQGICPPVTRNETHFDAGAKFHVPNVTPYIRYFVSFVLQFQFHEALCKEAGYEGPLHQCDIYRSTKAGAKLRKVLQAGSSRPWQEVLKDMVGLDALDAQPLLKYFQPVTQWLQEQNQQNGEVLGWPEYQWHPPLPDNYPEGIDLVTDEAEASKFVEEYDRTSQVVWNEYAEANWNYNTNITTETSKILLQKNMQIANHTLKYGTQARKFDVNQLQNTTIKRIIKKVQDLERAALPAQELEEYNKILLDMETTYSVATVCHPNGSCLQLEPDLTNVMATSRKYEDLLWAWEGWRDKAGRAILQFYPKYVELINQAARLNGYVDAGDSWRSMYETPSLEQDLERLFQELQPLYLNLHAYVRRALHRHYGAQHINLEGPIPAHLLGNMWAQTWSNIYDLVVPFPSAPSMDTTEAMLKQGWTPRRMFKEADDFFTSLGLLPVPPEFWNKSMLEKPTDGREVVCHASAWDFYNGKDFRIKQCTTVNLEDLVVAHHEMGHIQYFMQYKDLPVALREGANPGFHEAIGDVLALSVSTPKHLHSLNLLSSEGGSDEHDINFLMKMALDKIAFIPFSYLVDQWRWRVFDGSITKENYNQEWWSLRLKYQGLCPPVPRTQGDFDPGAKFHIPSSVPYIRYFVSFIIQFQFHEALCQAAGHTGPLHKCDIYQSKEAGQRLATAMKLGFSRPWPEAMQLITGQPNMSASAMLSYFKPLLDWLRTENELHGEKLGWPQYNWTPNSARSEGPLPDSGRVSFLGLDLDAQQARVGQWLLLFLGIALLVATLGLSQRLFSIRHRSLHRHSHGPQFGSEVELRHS
Method in brief: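 Continuous fluorogenic assay with recombinant human ACE in artificial CSF at 37 °C. Test compound (from 30–50 mM DMSO stocks) was preincubated with enzyme for 10 min. The reaction was started with Mca-[…]Dnp)-OH (10 µM), and fluorescence (ex 320/em 405 nm) was read continuously for 20 min; n = 4.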

[8] = biological target: Rat recombinant neurolysin (Rattus norvegicus, UniProt P42676); experiment: Hydrolysis of endogenous substrates BK and NT by Nln, LC-MS/MS; type: biochemical; settings: compound 10 or 30 μM, Nln 0.5 nM; for hydrolysis of BK by Nln, formation of BK-(1–5): BK 20 μM; for hydrolysis of NT by Nln, formation of NT-(1–10): NT 20 μM
Rat recombinant neurolysin, sequence (P42676 38-704): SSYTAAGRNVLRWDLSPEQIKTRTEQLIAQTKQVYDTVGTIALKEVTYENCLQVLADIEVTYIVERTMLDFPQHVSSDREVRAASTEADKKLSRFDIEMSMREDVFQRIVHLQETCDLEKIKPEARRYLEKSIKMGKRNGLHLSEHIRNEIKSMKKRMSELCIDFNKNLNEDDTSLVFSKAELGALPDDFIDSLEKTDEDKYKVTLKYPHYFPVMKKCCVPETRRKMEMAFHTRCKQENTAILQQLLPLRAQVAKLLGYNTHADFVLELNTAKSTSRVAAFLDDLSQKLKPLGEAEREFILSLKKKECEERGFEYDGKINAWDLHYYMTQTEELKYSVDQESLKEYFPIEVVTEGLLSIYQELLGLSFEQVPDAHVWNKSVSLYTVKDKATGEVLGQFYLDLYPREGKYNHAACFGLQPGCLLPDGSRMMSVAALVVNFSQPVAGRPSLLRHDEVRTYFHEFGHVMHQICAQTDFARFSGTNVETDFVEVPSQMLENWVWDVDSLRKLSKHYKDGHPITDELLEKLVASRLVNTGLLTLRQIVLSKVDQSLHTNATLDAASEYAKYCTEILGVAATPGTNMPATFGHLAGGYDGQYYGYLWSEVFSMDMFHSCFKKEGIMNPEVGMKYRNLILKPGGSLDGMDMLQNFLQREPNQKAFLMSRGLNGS
Method in brief: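 In-house recombinant rat Nln (0.5 nM) was preincubated 10 min at 37 °C with test compound (10 or 30 µM), then given bradykinin (20 µM) for a further 10 min at 37 °C. BK-(1–5) was quantified by LC–MS/MS (water/acetonitrile with 0.1% formic acid gradient, column 40 °C) as a peak-area ratio to internal standard; n = 3.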

[9] = biological target: recombinant rat Nln (Rattus norvegicus, UniProt P42676); experiment: Nln activation, continuous quenched fluorescence substrate; type: biochemical; settings: for increase in potency over the least active hit / increase in potency over the most active hit: A50 ratio; for mean Amax of the two enantiomers: mean over L and D enantiomer
recombinant rat Nln, sequence (P42676 38-704): as above

[10] = CD-1 (source of the primary astrocytes), mouse
[11] = 100% = normal enzyme turnover, mean of n = 4, 95% CI in parentheses

Compound: N[C@@H](Cc1c[nH]cn1)C(=O)NCCc1c[nH]c2ccccc12 [Compound 9d, (S)-N-(2-(1H-Indol-3-yl)ethyl)-2-amino-3-(1H-imidazol-4-yl)-propanamide]
fraction unbound at 4 h, 500 ng/mL [1]: 0.14 ± 0.012 | Papp A→B at 120 min, 10 μg/mL [2, 10]: 17.8 ×10⁻⁶ cm/s | increase in BBB permeability / brain penetration over hit compounds 1 and 4 [3]: 4–5 fold | effect on catalytic activity of TOP [4]: only exhibited inhibition at concentrations approaching 300 μM | effect on catalytic activity of NEP [5]: None of the three compounds showed appreciable inhibition | effect on catalytic activity of ACE2 [6]: inhibition of ACE2 at high concentrations | effect on catalytic activity of ACE [7]: inhibition of ACE at high concentration | hydrolysis of BK by Nln, formation of BK-(1–5) [8]: enhanced hydrolysis of BK | hydrolysis of NT by Nln, formation of NT-(1–10) [8]: hydrolysis of NT by Nln was also enhanced

Amax, maximum % activation achieved (95% CI) [9, 11]: 466.6 (402.3 to 579.7) %
Compound: N[C@@H](Cc1c[nH]cn1)C(=O)Nc1ccccc1 [Compound 6a, (S)-2-Amino-3-(1H-imidazol-4-yl)-N-phenylpropanamide]

Amax, maximum % activation achieved (95% CI) [9]: 323.7 (310.3 to 337.9) %
Compound: N[C@@H](Cc1c[nH]cn1)C(=O)NCCc1ccc2ccccc2c1 [Compound 9f, (S)-2-Amino-3-(1H-imidazol-4-yl)-N-(2-(naphthalen-2-yl)ethyl)-propanamide]

Amax, maximum % activation achieved (95% CI) [9]: 339.8 (325.4 to 355.4) %
Compound: N[C@H](Cc1c[nH]cn1)C(=O)NCCc1ccc2ccccc2c1 [Compound 9g, (R)-2-Amino-3-(1H-imidazol-4-yl)-N-(2-(naphthalen-2-yl)ethyl)-propanamide]

Compound: N[C@@H](Cc1c[nH]cn1)C(=O)Nc1cccc2cccnc12 [Compound 11a, (S)-2-Amino-3-(1H-imidazol-4-yl)-N-(quinolin-8-yl)propanamide]
Amax, maximum % activation achieved (95% CI) [9, 11]: 281.2 (266.7 to 297.1) % | increase in potency over the least active hit [9]: > 30 fold | increase in potency over the most active hit [9]: > 10 fold | mean Amax of the two enantiomers [9]: 285% | fraction unbound at 4 h, 500 ng/mL [1]: 0.062 ± 0.011 | Papp A→B at 120 min, 10 μg/mL [2, 10]: 19 ×10⁻⁶ cm/s | increase in BBB permeability / brain penetration over hit compounds 1 and 4 [3]: 4–5 fold | effect on catalytic activity of TOP [4]: No appreciable inhibition | effect on catalytic activity of NEP [5]: None of the three compounds showed appreciable inhibition | effect on catalytic activity of ACE2 [6]: inhibition of ACE2 at high concentrations | effect on catalytic activity of ACE [7]: inhibition of ACE at high concentration | hydrolysis of BK by Nln, formation of BK-(1–5) [8]: enhanced hydrolysis of BK | hydrolysis of NT by Nln, formation of NT-(1–10) [8]: hydrolysis of NT by Nln was also enhanced

Nln activation, result in words [9]: inactive | Amax, maximum % activation achieved (95% CI) [9, 11]: Inactive | A50, half maximal activation concentration (95% CI) ([9]; recombinant rat Nln, QFS […] μM, 37 °C, mean of n = 4, 95% CI in parentheses): Inactive
Compound: CC(C)(C)OC(=O)N[C@@H](Cc1ccc(O)cc1)C(=O)N[C@H](Cc1ccccc1)C(=O)O [Compound 4b] (Boc-Tyr-[dF]-OH)

Amax, maximum % activation achieved (95% CI) [9]: 282.4 (266.5 to 299.5) %
Compound: N[C@@H](Cc1c[nH]cn1)C(=O)NCCc1ccc([N+](=O)[O-])cc1 [Compound 4o, (S)-2-Amino-3-(1H-imidazol-4-yl)-N-(4-nitrophenethyl)-propanamide]

Compound: N-(2-(1H-Indol-3-yl)ethyl)-3-(1H-imidazol-4-yl)propanamide [Compound 9c]
A50, half maximal activation concentration (95% CI) [9]: Inactive | Amax, maximum % activation achieved (95% CI) [9]: Inactive | Nln activation, result in words [9]: complete amelioration of activity; also recorded: ameliorates activity

Amax, maximum % activation achieved (95% CI) [9]: 327.5 (309.7 to 348.2) %
Compound: COc1cccc(CNC(=O)[C@@H](N)Cc2c[nH]cn2)c1 [Compound 5f, (S)-2-Amino-3-(1H-3l4-imidazol-4-yl)-N-(3-methoxybenzyl)-propanamide]

Compound: N[C@H](Cc1c[nH]cn1)C(=O)Nc1cccc2cccnc12 [Compound 11b, (R)-2-Amino-3-(1H-imidazol-4-yl)-N-(quinolin-8-yl)propanamide]
Amax, maximum % activation achieved (95% CI) [9, 11]: 288.3 (274.3 to 303.3) % | mean Amax of the two enantiomers [9]: 285%

Compound: NC(Cc1c[nH]cn1)C(=O)NCCc1c[nH]c2ccccc12 (racemic) [(rac)-9a, (rac)-N-(2-(1H-Indol-3-yl)ethyl)-2-amino-3-(1H-imidazol-4-yl)-propanamide]
Amax, maximum % activation achieved (95% CI) [9, 11]: 197 (177.5 to 222.8) %

Compound: N[C@@H](Cc1c[nH]cn1)C(=O)NCCCCc1ccccc1 [Compound 8a, (S)-2-Amino-3-(1H-imidazol-4-yl)-N-(4-phenylbutyl)-propanamide]
Amax, maximum % activation achieved (95% CI) [9, 11]: 328 (309 to 351) %

Amax, maximum % activation achieved (95% CI) [9]: 152.2 (137.3 to 171.5) %
Compound: N[C@@H](Cc1c[nH]cn1)C(=O)NCc1ccccc1 [Compound 5a, (S)-2-Amino-N-benzyl-3-(1H-imidazol-4-yl)propanamide]

Compound: N[C@@H](Cc1c[nH]cn1)C(=O)NCc1cccc2ccccc12 [Compound 10c, (S)-2-Amino-3-(1H-imidazol-4-yl)-N-(naphthalen-1-ylmethyl)-propanamide]
Amax, maximum % activation achieved (95% CI) [9, 11]: 264 (256.3 to 272.6) % | increase in potency over the least active hit [9]: > 30 fold | increase in potency over the most active hit [9]: > 10 fold | increase in BBB permeability / brain penetration over hit compounds 1 and 4 [3]: 4–5 fold | effect on catalytic activity of TOP [4]: No appreciable inhibition | effect on catalytic activity of NEP [5]: None of the three compounds showed appreciable inhibition | effect on catalytic activity of ACE2 [6]: no inhibition up to 300 μM | effect on catalytic activity of ACE [7]: no inhibition at the maximum concentration tested | hydrolysis of BK by Nln, formation of BK-(1–5) [8]: enhanced hydrolysis of BK | hydrolysis of NT by Nln, formation of NT-(1–10) [8]: hydrolysis of NT by Nln was also enhanced

Compound: COc1ccc(CCNC(=O)[C@@H](N)Cc2c[nH]cn2)cc1 [Compound 4e, (S)-2-Amino-3-(1H-imidazol-4-yl)-N-(4-methoxyphenethyl)-propanamide]
Amax, maximum % activation achieved (95% CI) [9, 11]: 339.4 (314.2 to 369.3) %

Amax, maximum % activation achieved (95% CI) [9]: 330.1 (313.9 to 347.7) %
Compound: N[C@H](Cc1c[nH]cn1)C(=O)NCCc1ccc(C(F)(F)F)cc1 [Compound 4l, (R)-2-Amino-3-(1H-imidazol-4-yl)-N-(4-(trifluoromethyl)-phenethyl)propanamide]

Papp A→B at 120 min, 10 μg/mL ([2]; CD-1, mouse): 5.33 ×10⁻⁶ cm/s
Compound: N[C@@H](Cc1c[nH]cn1)C(=O)N[C@@H](Cc1c[nH]c2ccccc12)C(=O)O [Compound 4, His–Trp]

Amax, maximum % activation achieved (95% CI) [9]: 258.2 (244 to 273.4) %
Compound: N[C@@H](Cc1c[nH]cn1)C(=O)NCCc1ccc(-c2ccccc2)cc1 [Compound 4q, (S)-N-(2-([1,1′-Biphenyl]-4-yl)ethyl)-2-amino-3-(1H-imidazol-4-yl)propanamide]

Compound: COc1cccc(CCNC(=O)[C@H](N)Cc2c[nH]cn2)c1 [Compound 4j, (R)-2-Amino-3-(1H-imidazol-4-yl)-N-(3-methoxyphenethyl)-propanamide]
Amax, maximum % activation achieved (95% CI) [9, 11]: 255.3 (230.5 to 284.8) %

Amax, maximum % activation achieved (95% CI) [9]: 299.4 (283.9 to 316.2) %
Compound: N[C@@H](Cc1c[nH]cn1)C(=O)NCCc1ccc(C(F)(F)F)cc1 [Compound 4k, (S)-2-Amino-3-(1H-imidazol-4-yl)-N-(4-(trifluoromethyl)-phenethyl)propanamide]

Compound: N[C@H](Cc1c[nH]cn1)C(=O)NCc1cccc2ccccc12 [Compound 10d, (R)-2-Amino-3-(1H-imidazol-4-yl)-N-(naphthalen-1-ylmethyl)-propanamide]
Amax, maximum % activation achieved (95% CI) [9, 11]: 343 (325.2 to 363.5) %

Amax, maximum % activation achieved (95% CI) [9]: 267.5 (250.1 to 287.1) %
Compound: N[C@H](Cc1c[nH]cn1)C(=O)NCCc1ccc([N+](=O)[O-])cc1 [Compound 4p, (R)-2-Amino-3-(1H-imidazol-4-yl)-N-(4-nitrophenethyl)-propanamide]

— article PMC9295256 (Journal of medicinal chemistry, 2021)
